From ChEMBL document CHEMBL1121614, “Synthesis and antiallergy activity of 4-oxopyrano[3,2-b]indoles” (1980) come the findings set out here.

SMILES strings stand for the structures. Active and inactive are the calls of the source. The calls are words filed in the database; no cut-off is given here.

Experiment [1] concerns Rattus norvegicus. Put plainly: Inhibition of rat passive cutaneous anaphylaxis at 5.0 mg/kg dose after intraperitoneal administration. Format: functional. The conditions noted are these: ip. The procedure, abridged: (§1)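 Rats were sensitized by intradermal injection of antiserum dilutions at several back sites. Drug was suspended in 1% gum tragacanth in saline and given po or ip 10–15 min before challenge with iv ovalbumin (1 mg in 1 mL saline with 0.25% Evans blue). At 30 min the wheal's mean orthogonal diameter was measured. Diameter was plotted against antiserum level and extrapolated to zero. Five rats per group.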

The test system of experiment [2] is Rattus norvegicus. Nature of the experiment: Inhibition of rat passive cutaneous anaphylaxis at 5.0 mg/kg dose after peroral administration. Type of experiment: functional. The conditions noted are these: route oral. The procedure, abridged: as §1
Experiment [3] has as its system Rattus norvegicus. Put plainly: Inhibition of rat passive cutaneous anaphylaxis at 1.0 mg/kg dose after intraperitoneal administration. Type of experiment: functional. The conditions noted are these: ip. In outline: as §1
Experiment [4] concerns Rattus norvegicus. Nature of the experiment: The compound was tested for inhibition of rat passive cutaneous anaphylaxis at 1.0 mg/kg dose after peroral administration. Format: functional. The conditions noted are these: route oral. The procedure, abridged:
as §1

In experiment [5] the test system is Rattus norvegicus. Nature of the experiment: The compound was tested for inhibition of rat passive cutaneous anaphylaxis at 10 mg/kg dose after intraperitoneal administration. Format: functional. The conditions noted are these: ip.
The subject of experiment [6] is Rattus norvegicus. Put plainly: The compound was tested for inhibition of rat passive cutaneous anaphylaxis at 1 mg/kg dose after iv administration. Format: functional. In outline: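 Rat PCA by the iv route. Antiserum dilutions were injected intradermally on the back 48 h before iv challenge with 1 mg ovalbumin in 1 mL saline plus 0.25% Evans blue. Compound was dissolved, if needed, in slight molar excess NaHCO3 and diluted into the antigen solution. Wheal diameter was read at 30 min and extrapolated to zero antiserum by least squares. Groups of five.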

Experiment [7] deals with Rattus norvegicus. Nature of the experiment: The compound was tested for inhibition of rat passive cutaneous anaphylaxis at 2.0 mg/kg dose after peroral administration. Format: functional. As to conditions: route oral. In outline:
as §1

The subject of experiment [8] is Rattus norvegicus. Put plainly: The compound was tested for inhibition of rat passive cutaneous anaphylaxis at 5.0 mg/kg dose after peroral administration; O means inactive. Type of experiment: functional, organism-based. On the set-up: dose 5 mg/kg. In outline:
as §1

For experiment [9], the system named is Rattus norvegicus. Nature of the experiment: The compound was tested for inhibition of rat passive cutaneous anaphylaxis at 2.0 mg/kg dose after intraperitoneal administration. Type of experiment: functional. As to conditions: ip.

One may read the inhibition in vivo as the change of the read-out against control, counted positive when it falls.

Take `Cn1c2ccc([N+](=O)[O-])cc2c2oc(C(=O)O)cc(=O)c21`: the inhibition in vivo at 5 mg/kg worked out at 100% in [1] and 0% in [2]. In addition, 1 mg/kg produced 1% inhibition in vivo in [3].

Take `O=C(Nc1nn[nH]n1)c1cc(=O)c2c(o1)c1ccccc1n2-c1ccccc1`: the results for the inhibition in vivo at 5 mg/kg in experiment [1] and in [2] were 0% and 7%, respectively.

For the molecule `Cn1c2c([N+](=O)[O-])cc([N+](=O)[O-])cc2c2oc(C(=O)O)cc(=O)c21`, the inhibition in vivo at 5 mg/kg in [1] and in experiment [2] was 0% throughout.

Consider `CCn1c2ccccc2c2oc(C(=O)Nc3nn[nH]n3)cc(=O)c21`, for which the inhibition in vivo at 5 mg/kg in experiment [1] was 100%; in experiment [2] it was 1%. Also, the inhibition in vivo at 1 mg/kg in experiment [3] amounted to 12%.

Turning to `Cn1c2ccccc2c2oc(C(=O)Nc3nn[nH]n3)cc(=O)c21`, the inhibition in vivo at 5 mg/kg in experiment [1] was 100%; in experiment [2], 0%. This molecule also returned an inhibition in vivo at 1 mg/kg in [3] of 28%.

Take `Cn1c2ccc([N+](=O)[O-])cc2c2oc(C(=O)Nc3nn[nH]n3)cc(=O)c21`: the figures for the inhibition in vivo at 1 mg/kg in experiment [4] and in experiment [3] were 15% and 42%, respectively. Besides, 5 mg/kg produced 100% inhibition in vivo in experiment [1].

Take `CCn1c2ccccc2c2oc(-c3nn[nH]n3)cc(=O)c21`: the results for the inhibition in vivo at 5 mg/kg in experiment [1] and in [2] were 100% and 70%, respectively. In [3], this molecule displayed an inhibition in vivo at 1 mg/kg of 100%.

For `Cn1c2ccc(Cl)cc2c2oc(C(=O)Nc3nn[nH]n3)cc(=O)c21`, the inhibition in vivo at 5 mg/kg in experiment [1] amounted to 100%; in experiment [2] it was 6%. Besides, the inhibition in vivo at 1 mg/kg in experiment [3] was 38%.

`O=c1cc(-c2nn[nH]n2)oc2c3ccccc3n(-c3ccccc3)c12`: the values for the inhibition in vivo at 5 mg/kg in experiment [1] and in [2] were 100% and 32%, respectively. Besides, testing at 1 mg/kg in experiment [3] gave an inhibition in vivo of 61%.

As to `O=C1c2ccccc2S(=O)(=O)c2cc(-c3nn[nH]n3)ccc21` [DOXANTRAZOLE], in experiment [2], the inhibition in vivo at 5 mg/kg was found to be 50%. Also, in [3], the inhibition in vivo at 1 mg/kg amounted to 33%. Also, testing at 10 mg/kg in experiment [5] gave an inhibition in vivo of 97%.

For `O=C(O)c1cc(=O)c2c(o1)c1ccccc1n2-c1ccccc1`, the values for the inhibition in vivo at 1 mg/kg in experiment [3] and in experiment [6] were 13% and 100%, respectively. The molecule further displayed an inhibition in vivo at 2 mg/kg in experiment [7] of 0%.

In turn, `Cc1ccc2c(c1)c1oc(C(=O)O)cc(=O)c1n2C` yielded an inhibition in vivo at 1 mg/kg in experiment [3] of 18%. The molecule further had an inhibition in vivo at 2 mg/kg in experiment [7] of 11%.

As for `Cc1ccc2c(c1)c1oc(-c3nn[nH]n3)cc(=O)c1n2C`, the results for the inhibition in vivo at 5 mg/kg in experiment [1] and in [2] were 100% and 56%, respectively. For the same molecule, the inhibition in vivo at 1 mg/kg in [3] is 25%.

With `Cn1c2ccc(Cl)cc2c2oc(C(=O)O)cc(=O)c21`, the inhibition in vivo at 5 mg/kg was determined as 23% in experiment [1] and 2% in experiment [2].

Take `Cn1c2c([N+](=O)[O-])cc([N+](=O)[O-])cc2c2oc(C(=O)Nc3nn[nH]n3)cc(=O)c21`: in [1], the inhibition in vivo at 5 mg/kg was 48%.

Turning to `O=C(O)c1cc(=O)c2c(OCC(O)COc3cccc4oc(C(=O)O)cc(=O)c34)cccc2o1` [CROMOLYN SODIUM], the inhibition result in [8] is “inactive”. In addition, the inhibition in vivo at 2 mg/kg in [9] worked out at 50%. The inhibition in vivo at 10 mg/kg in [5] is 89%.

`Cn1c2ccccc2c2oc(-c3nn[nH]n3)cc(=O)c21`: the results for the inhibition in vivo at 5 mg/kg in experiment [1] and in experiment [2] were 100% and 39%, respectively. For the same molecule, testing at 1 mg/kg in experiment [3] gave an inhibition in vivo of 87%.

Consider `Cc1ccc2c(c1)c1oc(C(=O)Nc3nn[nH]n3)cc(=O)c1n2C`, for which the inhibition in vivo at 5 mg/kg in experiment [1] stood at 100%; in experiment [2] it was 0%. The inhibition in vivo at 1 mg/kg in [3] was 33%.

For the molecule `Cn1c2ccccc2c2oc(C(=O)O)cc(=O)c21`, the inhibition in vivo at 5 mg/kg in [1] was found to be 100%; in [2], 96%. For the same molecule, the inhibition in vivo at 1 mg/kg in [3] was 30%.

As for `Cn1c2ccc(Cl)cc2c2oc(-c3nn[nH]n3)cc(=O)c21`, the figures for the inhibition in vivo at 5 mg/kg in experiment [1] and in experiment [2] were 100% and 33%, respectively. This molecule also yielded an inhibition in vivo at 1 mg/kg in experiment [3] of 46%.

As for `CCn1c2ccccc2c2oc(C(=O)O)cc(=O)c21`, the inhibition in vivo at 1 mg/kg amounted to 0% in experiment [3] and 100% in experiment [6]. Moreover, in experiment [7], the inhibition in vivo at 2 mg/kg came to 22%.
